The results in this text go back to ChEMBL document CHEMBL1141057, “Synthesis and antibacterial activity of a novel series of DNA gyrase inhibitors: 5-[(E)-2-arylvinyl]pyrazoles” (Bioorg Med Chem Lett, 2005).

In experiment [1] the test system is Staphylococcus aureus. Briefly: Minimal inhibitory concentration against Staphylococcus aureus FDA 209P; susceptible strain. The experiment is classed as functional. The procedure, abridged: (§1)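 MIC determined by the microdilution method against Gram-positive strains, including a susceptible strain and a multidrug-resistant S. aureus strain.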
Experiment [2] has as its system Escherichia coli. Briefly: Minimal inhibitory concentration against Escherichia coli NIHJ JC-2; susceptible strain. The experiment is classed as functional. The procedure, abridged:
(§2)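 MIC determined by the microdilution method.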

The test system of experiment [3] is Staphylococcus aureus. The experiment can be described thus: Minimal inhibitory concentration against Staphylococcus aureus KMP9; multidrug resistant strain. The experiment is classed as functional. In a few lines: as §1
For experiment [4], the system named is Escherichia coli. Briefly: Minimal inhibitory concentration against Escherichia coli W3110 delta acrA; A multidrug efflux pump mutant. The experiment is classed as functional. The procedure, abridged:
as §2

Experiment [5] concerns Staphylococcus aureus. The experiment can be described thus: Minimal inhibitory concentration against Staphylococcus aureus FDA 209P(MSSA); susceptible strain. In kind it is functional.
Experiment [6] addresses DNA gyrase (Escherichia coli, UniProt P0AES4+P0AES6). Briefly: Inhibitory activity against supercoiling activity of DNA gyrase isolated from Escherichia coli. In kind it is protein-complex assay.
Experiment [7] has as its system Streptococcus pneumoniae. Briefly: Minimal inhibitory concentration against Streptococcus pneumoniae KT2524 (PRSP); sparfloxacin, clarithromycin, ampicillin resistant strain. In kind it is functional.
For experiment [8], the target named is T1, DNA topoisomerase 4 subunit A (Escherichia coli K-12, UniProt P0AFI2).
T1 sequence (P0AFI2 whole entry): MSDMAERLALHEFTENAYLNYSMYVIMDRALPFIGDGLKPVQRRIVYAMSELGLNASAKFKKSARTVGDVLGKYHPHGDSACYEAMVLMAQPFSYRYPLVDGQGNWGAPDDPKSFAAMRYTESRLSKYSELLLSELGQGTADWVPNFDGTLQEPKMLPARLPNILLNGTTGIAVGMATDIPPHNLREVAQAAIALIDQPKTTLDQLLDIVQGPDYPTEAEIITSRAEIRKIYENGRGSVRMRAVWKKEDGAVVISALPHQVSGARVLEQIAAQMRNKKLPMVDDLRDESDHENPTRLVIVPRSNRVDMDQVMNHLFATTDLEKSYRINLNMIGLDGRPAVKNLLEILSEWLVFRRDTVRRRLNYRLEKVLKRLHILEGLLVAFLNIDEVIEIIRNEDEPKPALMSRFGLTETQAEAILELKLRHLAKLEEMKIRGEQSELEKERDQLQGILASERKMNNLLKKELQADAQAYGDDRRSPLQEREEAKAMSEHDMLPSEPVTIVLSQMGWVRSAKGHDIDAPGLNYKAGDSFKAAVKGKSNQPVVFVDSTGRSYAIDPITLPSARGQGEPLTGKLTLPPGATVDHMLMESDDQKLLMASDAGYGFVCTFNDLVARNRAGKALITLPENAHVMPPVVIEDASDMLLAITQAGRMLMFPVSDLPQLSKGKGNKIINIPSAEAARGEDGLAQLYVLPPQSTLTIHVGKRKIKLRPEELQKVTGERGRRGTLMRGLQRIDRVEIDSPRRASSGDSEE
Briefly: Inhibitory activity against decatenation of DNA topoisomerase IV isolated from Escherichia coli.

For experiment [9], the system named is Staphylococcus aureus. The experiment can be described thus: Minimal inhibitory concentration against Staphylococcus aureus KMP9 (MRSA); sparfloxacin, clarithromycin, ampicillin resistant strain. The experiment is classed as functional.
Experiment [10] relates to Enterococcus faecium. Briefly: Minimal inhibitory concentration against Enterococcus faecium ATCC 19434 (VSE); susceptible strain. In kind it is functional.
The subject of experiment [11] is Streptococcus pneumoniae. The experiment can be described thus: Minimal inhibitory concentration against Streptococcus pneumoniae ATCC 49619 (PSSP); susceptible strain. The experiment is classed as functional.
The test system of experiment [12] is Enterococcus faecium. The experiment can be described thus: Minimal inhibitory concentration against Enterococcus faecium KU1778 (VRE); sparfloxacin, clarithromycin, ampicillin, vancomycin resistant strain. In kind it is functional.
In experiment [13] the test system is Staphylococcus aureus. The experiment can be described thus: 4 Minimal inhibitory concentration against Staphylococcus aureus KMP9; multidrug resistant strain. The experiment is classed as functional. In a few lines:
as §1

Each structure is given as a SMILES string. ≈ marks a conversion by molar mass, not a printed value.

For the compound `Clc1ccc(/C=C/c2cc(C3CCNCC3)[nH]n2)cc1Cl`, the minimal inhibitory concentration (MIC) – broadly, the lowest concentration that inhibits growth of the organism – in [1] was found to be 4 µg/mL (≈ 12.4 µM); in [2] it was 8 µg/mL (≈ 24.8 µM); in experiment [3], 4 µg/mL (≈ 12.4 µM); in [4], 4 µg/mL (≈ 12.4 µM).

For the compound `Clc1cccc(-n2nc(C3CCNCC3)cc2/C=C/c2ccc(OCc3ccc(Cl)c(Cl)c3)cc2)c1`, the MIC in [1] worked out at 2 µg/mL (≈ 3.71 µM); in experiment [2], 32 µg/mL (≈ 59.4 µM); in [3], 4 µg/mL (≈ 7.42 µM); in experiment [4], 4 µg/mL (≈ 7.42 µM).

For `Clc1ccc(COc2ccc(/C=C/c3cc(C4CCNCC4)[nH]n3)cc2)cc1Cl`, the MIC in experiment [5] is 2 µg/mL (≈ 4.67 µM); in experiment [7] it was 1 µg/mL (≈ 2.33 µM); in [9], 2 µg/mL (≈ 4.67 µM); in experiment [1], 2 µg/mL (≈ 4.67 µM); in [10], 2 µg/mL (≈ 4.67 µM); in experiment [2], 4 µg/mL (≈ 9.34 µM). Also, the MIC in experiment [3] stood at 2 µg/mL (≈ 4.67 µM); in [11] it was 2 µg/mL (≈ 4.67 µM); in experiment [12], 1 µg/mL (≈ 2.33 µM); in experiment [4], 2 µg/mL (≈ 4.67 µM). Also, the results for the IC50 in experiment [6] and in [8] were 32.4 µM and 64.9 µM, respectively.

On to `Clc1cccc(-n2nc(C3CCNCC3)cc2/C=C/c2cc3cc(Cl)ccc3[nH]2)c1`, for which the MIC in experiment [1] was 2 µg/mL (≈ 4.57 µM); in experiment [2] it was 16 µg/mL (≈ 36.6 µM); in experiment [3], 4 µg/mL (≈ 9.15 µM); in [4], 4 µg/mL (≈ 9.15 µM).

In the case of `Clc1cccc(Cl)c1/C=C/c1cc(C2CCNCC2)[nH]n1`, the minimal inhibitory concentration (MIC) in experiment [1] was 128 µg/mL (≈ 397 µM); in experiment [2], more than 128 µg/mL; in experiment [3], more than 128 µg/mL; in experiment [4], more than 128 µg/mL.

Consider `Clc1cccc(-n2nc(C3CCNCC3)cc2/C=C/c2ccc(Cl)c(Cl)c2)c1`, for which the MIC in experiment [1] worked out at 8 µg/mL (≈ 18.5 µM); in experiment [2], 16 µg/mL (≈ 37 µM); in experiment [13] it was 4 µg/mL (≈ 9.24 µM); in [4], 4 µg/mL (≈ 9.24 µM).

Regarding `Clc1cccc(-n2nc(C3CCNCC3)cc2CCc2c(Cl)cccc2Cl)c1`, the MIC was 32 µg/mL (≈ 73.6 µM) in experiment [1], more than 128 µg/mL in experiment [2], 32 µg/mL (≈ 73.6 µM) in experiment [3] and 16 µg/mL (≈ 36.8 µM) in experiment [4].

As to `Clc1cccc(-n2nc(C3CCNCC3)cc2/C=C/c2c(Cl)cccc2Cl)c1`, the MIC was determined as 4 µg/mL (≈ 9.24 µM) in [5]; 4 µg/mL (≈ 9.24 µM) in experiment [7]; 4 µg/mL (≈ 9.24 µM) in experiment [9]; 4 µg/mL (≈ 9.24 µM) in [1]; 8 µg/mL (≈ 18.5 µM) in experiment [10]; 64 µg/mL (≈ 148 µM) in experiment [2]. Moreover, the minimal inhibitory concentration (MIC) in experiment [3] turned out to be 4 µg/mL (≈ 9.24 µM); in experiment [11], 4 µg/mL (≈ 9.24 µM); in experiment [12], 8 µg/mL (≈ 18.5 µM); in experiment [4], 4 µg/mL (≈ 9.24 µM).

Consider `Clc1cccc(-n2nc(C3CCNCC3)cc2/C=C/c2c[nH]c3ccc(Cl)cc23)c1`, for which the MIC in experiment [5] came out at 1 µg/mL (≈ 2.29 µM); in experiment [7], 2 µg/mL (≈ 4.57 µM); in [9], 1 µg/mL (≈ 2.29 µM); in experiment [1], 1 µg/mL (≈ 2.29 µM); in experiment [10] it was 2 µg/mL (≈ 4.57 µM); in experiment [2], 8 µg/mL (≈ 18.3 µM). Besides, the MIC in experiment [3] was determined as 1 µg/mL (≈ 2.29 µM); in [11], 2 µg/mL (≈ 4.57 µM); in [12], 2 µg/mL (≈ 4.57 µM); in experiment [4], 4 µg/mL (≈ 9.15 µM). The IC50 (as a rule, the concentration needed to halve the response being measured) in experiment [6] is 18.3 µM; in [8], 31.8 µM.

Regarding `Clc1cccc(Cl)c1CCc1cc(C2CCNCC2)[nH]n1`, the MIC was 32 µg/mL (≈ 98.7 µM) in experiment [1], 128 µg/mL (≈ 395 µM) in [2], 64 µg/mL (≈ 197 µM) in [3] and 64 µg/mL (≈ 197 µM) in [4].

With `Cn1cc(/C=C/c2cc(C3CCNCC3)nn2-c2cccc(Cl)c2)c2cc(Cl)ccc21`, the MIC was 2 µg/mL (≈ 4.43 µM) in [5]; 1 µg/mL (≈ 2.22 µM) in experiment [7]; 2 µg/mL (≈ 4.43 µM) in experiment [9]; 2 µg/mL (≈ 4.43 µM) in experiment [1]; 2 µg/mL (≈ 4.43 µM) in experiment [10]; more than 128 µg/mL in [2]. The MIC in experiment [3] was 2 µg/mL (≈ 4.43 µM); in [11] it was 1 µg/mL (≈ 2.22 µM); in experiment [12] it was 1 µg/mL (≈ 2.22 µM); in experiment [4] it was 4 µg/mL (≈ 8.86 µM). The compound also gave an IC50 in [8] of 35.4 µM.

Regarding `Clc1cccc(-n2nc(C3CCNCC3)cc2CCc2c[nH]c3ccc(Cl)cc23)c1`, the MIC in [5] stood at 16 µg/mL (≈ 36.4 µM); in experiment [7], 8 µg/mL (≈ 18.2 µM); in experiment [9], 16 µg/mL (≈ 36.4 µM); in experiment [1], 16 µg/mL (≈ 36.4 µM); in experiment [10] it was 16 µg/mL (≈ 36.4 µM); in experiment [2], 64 µg/mL (≈ 146 µM). Also, the MIC in experiment [3], in experiment [11], in [12] and in experiment [4] was 16 µg/mL (≈ 36.4 µM) throughout.
